Results pooled from the literature.
Protocols differ between the studies behind these lines.

The IC50 of COc1ccc(-c2cc(-c3ccc(Br)cc3)c3c(=O)n(C)c(=O)n(C)c3n2)cc1 is reported as 10800 nM (HCT-116; cell growth or viability, MTT; 48 h).
C=CC(=O)Nc1cc(Nc2nccc(-c3cn(C)c4ccccc34)n2)c(OC)cc1N(C)CCN(C)C has an IC50 of 1440 nM (PC-9; cell growth or viability, MTS; 72 h).
COc1cc2c3c(n(CCCN4CCOCC4)c(=O)c2cc1OC)-c1nc2c(cc1C3=O)OCO2 gave an IC50 of 374 nM (Raji; cell growth or viability, MTS; 72 h).
NCCC(=O)NCc1ccccc1 has an IC50 of 122000 nM (DH82; PGE2 release, inhibitor, ELISA; 24 h, LPS-stimulated).
With C=C(F)C(=O)N1CCN(c2nc(OC[C@@H]3CCCN3C)nc3c2CCN(c2cccc4cccc(Cl)c24)C3)C[C@@H]1CC#N the IC50 was 2010 nM (PC-9; cell growth or viability, ATP luminescence).
COc1cc2c3c(n(CCCNCCO)c(=O)c2cc1OC)-c1nc2c(cc1C3=O)OCO2 gave an IC50 of 132 nM (Raji; cell growth or viability, MTS; 72 h).
C=CC(=O)N1CCN(c2nc(=O)n(-c3c(C)ccnc3C(C)C)c3nc(-c4c(O)cccc4F)c(F)cc23)[C@@H](C)C1 has an IC50 of greater than 10000 nM (PC-9; cell growth or viability, ATP luminescence).
With Nc1n[nH]c2nc(-c3cccc(O)c3)cc(-c3cc4cc(Cl)ccc4nc3N3CCOCC3)c12 the IC50 was 160 nM (NFS-60; cell growth or viability, MTT; 72 h).
The IC50 of CN1Cc2c(N)cccc2C(=O)N1C1CCC(=O)NC1=O (stereo not shown) is reported as less than 330 nM (NCI-H929; cell growth or viability, CCK-8; 96 h).
The IC50 of Cc1c(C(=O)O)ccc2c3n(nc12)[C@@H]1[C@H](C3)N(CC2CC2)[C@@]2(C(=O)Nc3cc(Cl)ccc32)[C@H]1c1cccc(Cl)c1F is reported as greater than 50000 nM (SK-OV-3; cell growth or viability, ATP luminescence).
With CCCOc1nc(-c2cccc(O)c2)cc(-c2cc3cc(Cl)ccc3nc2N2CCOCC2)c1C#N the IC50 was 244 nM (NFS-60; cell growth or viability, MTT; 72 h).
The IC50 of O=C(CCO)NCc1ccccc1 is reported as 49400 nM (DH82; PGE2 release, inhibitor, ELISA; 24 h, LPS-stimulated).
With Nc1n[nH]c2nc(-c3cccc(O)c3)cc(-c3cc4ccccc4nc3N3CCOCC3)c12 the IC50 was 64.1 nM (NFS-60; cell growth or viability, MTT; 72 h).
COCCC(=O)NCc1ccccc1 gave an IC50 of 126000 nM (DH82; PGE2 release, inhibitor, ELISA; 24 h, LPS-stimulated).
COc1cc2c3c(n(CCCNC(C)C)c(=O)c2cc1OC)-c1nc2c(cc1C3=O)OCO2 gave an IC50 of 180 nM (Raji; cell growth or viability, MTS; 72 h).
For O=C(CCNNC(=O)c1ccncc1)NCc1ccccc1, the IC50 was greater than 200000 nM (DH82; NO release, inhibitor, Griess; 24 h, LPS-stimulated).
With CC(C)c1ccccc1[C@@H]1CCCN1C1CC2(CCN(c3ccc(C(=O)NS(=O)(=O)c4ccc(NC[C@H]5CC[C@](C)(O)CC5)c([N+](=O)[O-])c4)c(Oc4cnc5[nH]ccc5c4)c3)CC2)C1 the IC50 was 6.5 nM (DOHH-2; cell growth or viability, ATP luminescence; 48 h).
NC(=O)c1ccncc1 has an IC50 of greater than 200000 nM (DH82; NO release, inhibitor, Griess; 24 h, LPS-stimulated).
With COc1ccc(-c2cc(-c3ccccc3Cl)c3c(=O)n(C)c(=O)n(C)c3n2)cc1 the IC50 was 14100 nM (HCT-116; cell growth or viability, MTT; 48 h).
